PMI act hi M6P: increases human PMI activity with near-saturating mannose 6-phosphate. P34949. coupled PMI enzyme assay, resazurin fluorescence, 20 min; stronger effect = higher value; 1 = untreated enzyme, 0 = substrate-free blank. activation factor at 20 µM. 0.34% of 190,000 active;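 active = activation factor of 2 or more at 20 µM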
Target sequence (P34949 whole entry, looked up): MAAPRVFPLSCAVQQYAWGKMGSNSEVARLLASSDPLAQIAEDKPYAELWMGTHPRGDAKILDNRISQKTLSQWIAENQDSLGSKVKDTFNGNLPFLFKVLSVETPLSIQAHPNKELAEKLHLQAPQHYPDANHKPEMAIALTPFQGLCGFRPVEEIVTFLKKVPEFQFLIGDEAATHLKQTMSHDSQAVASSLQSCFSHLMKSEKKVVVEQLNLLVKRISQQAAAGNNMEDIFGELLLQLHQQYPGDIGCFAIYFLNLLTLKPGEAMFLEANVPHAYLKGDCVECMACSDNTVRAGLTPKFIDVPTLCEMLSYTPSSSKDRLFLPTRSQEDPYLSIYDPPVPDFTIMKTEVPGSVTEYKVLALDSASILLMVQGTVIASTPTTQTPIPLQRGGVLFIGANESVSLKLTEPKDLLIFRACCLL
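Test system: human phosphomannose isomerase with PGI, G6PDH, diaphorase coupling enzymes; amount: 15 ng/mL PMI; incubation: enzyme reaction with compound 20 min at room temperature; technique: resorufin fluorescence (Ex 544/Em 590 nm) from resazurin via diaphorase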
PMI act: phosphomannose isomerase (human) activation. P34949. purified human PMI, coupled resazurin fluorescence, 20 min; stronger effect = higher value; 1 = vehicle control, 0 substrate-free wells. activation factor at 20 µM. 0.005% of 190,000 active. AID 1214;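 active = activation factor of 2 or more at 20 µM, relative to plate controls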
Diaphorase act: diaphorase activation or chemical reduction counter-screen. Diaphorase/resazurin coupled assay, resorufin fluorescence, 16 min; stronger effect = higher value; 1 = vehicle wells, 0 = NADH-free wells. activation factor at 20 µM. 0.005% of 190,000 active. AID 1229;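 active = diaphorase activity raised at least twofold by the compound at 20 µM; inactive = activation factor below 2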
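System – purified diaphorase enzyme from Clostridium kluyveri · Input – enzyme 0.07 U/mL final · Also added – final NADH 0.114 mM, resazurin 0.1 mM · Measured by – fluorescence of resorufin, 544 nm excitation, 590 nm emission · Timing – 16 min enzyme reaction, ambient temperature · Measure – resorufin increase flagging diaphorase activators or reducers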
Lmaj promast: inhibitors of Leishmania major promastigote growth | Leishmania major promastigotes, resazurin fluorescence viability | inhibition, % at 10 µM | 9% of 200,000 active | AID 1063; in the data active = inhibition above about 50%;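 note: promastigotes grown with compound for 44 hours at 28 °C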
WT yeast gro inh: growth inhibition of WT yeast, mitochondrial fusion screen. mitochondrial fusion phenotypic screen, WT strain. inhibition, % at 10 µM. AID 1362. 2.1% of 190,000 active; in the data active = inhibition above about 58%; tested in S. cerevisiae
* marks the source's active call; other numbers are inactive results; . = no result given. Hits are enriched below; roughly 10% of the tested compounds scored in any of these assays.

SMILES	PMI act hi M6P	PMI act	Diaphorase act	Lmaj promast	WT yeast gro inh
COc1cc(/C=N/NC(=O)C2CCN(CC(O)COCc3ccccc3)CC2)ccc1O (centres undefined)	0.9	0.9	1	2.0	9.4
CCOC(=O)c1cnc(SC)nc1Sc1cc(Cl)ccc1Cl	1	0.9	0.9	8.7	71.4*
CCOC(=O)c1ccc(N/C=C/C(=O)C(C)(C)C)cc1	0.9	0.9	1	-1.1	-2.6
O=c1c(Br)c(N2CCCCC2)cnn1-c1ccccc1	1.1	1.1	0.9	21.2	-7.0
OC(COCC(F)(F)C(F)(F)C(F)(F)C(F)F)Cn1c2ccc(Cl)cc2c2cc(Cl)ccc21 (centres undefined)	0.9	0.8	0.8	14.7	85.8*
COc1ccc(CCN2CN(S(=O)(=O)c3ccc(OC)cc3)c3nc4ccccc4nc32)cc1	1.1	1.2	0.8	85.2*	6.5
CC(C)C(NC(=O)C12CC3CC(CC(C3)C1)C2)C(=O)N/N=C/C1=C(N2CCOCC2)C(=C\c2cccc([N+](=O)[O-])c2)/CC1 (centres undefined)	0.9	0.9	0.8	96.9*	7.8
O=C(NCCCN1CCOCC1)c1ccc(Br)cc1Br	1	1.1	1.1	81.0*	0.5
c1ccc(N(c2ccccc2)c2nc(N3CCCC3)nc(-n3ccnc3)n2)cc1	0.9	0.9	0.8	98.0*	78.5*
CN1C(=S)N(c2cccnc2)C(=O)/C1=C\c1ccc(N(C)C)cc1	0.9	0.9	0.9	-2.5	35.7
CCOC(=O)c1cc(-c2cccc(C(F)(F)F)c2)nc2nc(SC)[nH]c(=O)c12	0.9	0.8	0.9	8.5	-5.5
CCN(CC)CCNc1ncnc2c1sc1nc(N3CCOCC3)c3c(c12)CC(C)(C)SC3	0.9	0.9	0.8	100.5*	0.2
CN(C)CC(C)(C)CNC(=O)CC1C(=O)NCCN1Cc1ccc(-c2ccccc2)cc1 (centres undefined)	0.8	1	1	-0.6	2.7
CC(C)(C)c1ccccc1OCCCCCNCCO	0.9	0.9	1	93.0*	5.8
CCCC(=O)Nc1sc(C)c(-c2ccc(C(C)CC)cc2)c1C#N (centres undefined)	1	1	1	3.5	15.2
Cn1c(Cl)cnc1C1CC(=O)c2cc(Cl)ccc2O1 (centres undefined)	1	0.9	0.9	100.4*	0.4
CC1Cc2ccccc2N1CC(=O)NC(=O)NCc1ccco1 (centres undefined)	1.9	1.4	0.8	96.7*	3.7
CC1CC(C)CN(C(=O)/C(=C\c2ccccc2)c2ccccc2)C1 (centres undefined)	1	0.9	0.9	95.9*	9.7
CCc1cc(=O)oc2cc(OC(C)=O)cc(OC(C)=O)c12	0.9	0.9	0.9	55.8*	44.0
Cc1ccc(Cl)cc1NC(=O)c1cccc(OC(F)F)c1	0.9	0.9	0.8	6.2	-5.4
COc1ccc(S(=O)(=O)N(C)C)cc1NCC(=O)Nc1ccc(Br)cc1F	1.1	1	1	57.0*	-7.9
Cc1ccccc1OCCCCCNCCO	0.9	0.9	0.9	61.7*	18.3
Cc1cccc2cc(CNCC3CCCO3)c(Cl)nc12 (centres undefined)	.	.	.	7.9	1.2
Cn1cnc([N+](=O)[O-])c1S(=O)(=O)c1cccc(Cl)c1	1.1	1.1	0.9	64.8*	28.8
Cc1ccc(S(=O)(=O)N2CCN(C(C)C(=O)Nc3ccccc3-c3ccccc3)CC2)cc1 (centres undefined)	1	0.9	0.9	93.6*	-0.1
SMILES	PMI act hi M6P	PMI act	Diaphorase act	Lmaj promast	WT yeast gro inh
Cc1cc(C)c(C(=O)/C=C/c2cccc3ccccc23)c(=O)[nH]1	0.8	0.9	0.9	99.9*	-14.9
Cc1ccc(-n2nc(C)c3c(C(=O)OCC(=O)N(C)C4CCS(=O)(=O)C4)cc(-c4ccccc4)nc32)cc1 (centres undefined)	1.1	1.1	1	-4.4	-9.1
C(=N/Nc1nc(-c2ccccc2)cc(-c2ccccc2)n1)/c1cccnc1	1	0.9	1	46.8	67.7*
O=C(COc1ccccc1)N1CCN=C1SCc1cccnc1	0.9	0.9	0.8	65.2*	4.9
CCN(CC)C(=O)c1sc(N)c(C#N)c1C	1	1	0.9	-2.4	5.8
O=C(OCCNc1nc(-c2ccccc2)nc2ccccc12)c1cccnc1	1.1	1	0.9	56.8*	23.7
COc1ccccc1/C=N/Nc1cc(N(C)C)nc(N(C)C)n1	0.4	0.4	0.5	83.6*	41.8
Cc1ccc(-c2csc(NC(=O)CCNC(=O)c3ccc(Cl)cc3)n2)cc1	0.9	0.9	1	-1.9	0.3
COc1ccc(C(=O)CSc2nnc(Cn3nnc4ccccc43)n2C)cc1	1.1	1.1	1	-1.7	-27.1
CC(C)(C)CC(=O)Nc1nnc(SCC(=O)Nc2ccccc2F)s1	1	1	0.9	7.5	-11.3
O=C(COc1ccc([N+](=O)[O-])cc1Cl)NCC1CCCO1 (centres undefined)	1.1	1.1	1	12.7	-0.7
CC(=O)Nc1cc(C(=O)N2CCN(C)CC2)ccc1Sc1ccc(C)cc1	0.9	0.9	0.9	-2.3	4.3
Oc1cccc(/C=N/N(Cc2ccccc2)c2ccccc2)c1	0.9	0.9	0.8	8.1	90.2*
C/C(=N\N=C(N)N)c1ccc(Cl)cc1Cl	1	1	0.9	42.7	-8.1
Cc1ccc(NC(=O)COC(=O)CNC(=O)c2ccc3ccccc3c2)c([N+](=O)[O-])c1	0.9	0.9	0.8	-5.0	3.3
Cc1ccc(C(NC(=O)C2CCCCC2)c2c(O)ccc3ccccc23)cc1 (centres undefined)	0.8	0.8	0.8	97.4*	-3.8
O=C(COC(=O)CNC(=O)c1cccc([N+](=O)[O-])c1)NCc1ccco1	1.1	1.1	1.1	-7.3	0.1
Cc1ccc(S(=O)(=O)CCC(=O)Nc2ccc(F)cc2)cc1	0.9	0.9	0.9	-4.8	-4.6
CCOc1cc(C=O)ccc1OCCCN1C(=O)NC(C)(C)C1=O	1	1.1	0.9	3.4	-22.1
CN(CC(CC(=O)Nc1nncs1)c1ccccc1)S(=O)(=O)c1ccc(Br)cc1 (centres undefined)	0.9	0.9	0.8	24.3	9.3
COc1ccc2cc3cc(C(=O)NCCCN4CCOCC4)oc3nc2c1	0.9	0.9	1	97.5*	-8.3
Cc1ccc2[nH]c3c(NCCN4CCOCC4)ncnc3c2c1	0.9	0.9	0.9	5.5	12.3
COc1cc(/C=C/C(=O)c2ccc(O)cc2)ccc1OCC#N	1	1.1	1	98.5*	-13.2
COc1ccc(Nc2nc3c(C)cccn3c(=O)c2C=NCc2ccccc2)cc1	1	1.1	1.1	63.2*	10.8
CC(C)(C)CC(=O)Nc1nnc(C(F)(F)F)s1	1	1	0.9	7.6	-13.1

Screening results as filed in PubChem.
